Here are results for 31 molecules from ChEMBL document CHEMBL2057155, “Synthesis of betulinic acid derivatives as entry inhibitors against HIV-1 and bevirimat-resistant HIV-1 variants” (Bioorg Med Chem Lett, 2012).

Each structure is given as a SMILES string.

Data set [1] has as its system Human immunodeficiency virus 1. The experiment in a line: Antiviral activity against HIV1 NL4-3 infected in human TZM-bl cells assessed as reduction in luciferase gene expression by luminescence assay. In kind it is functional, organism-based. The conditions noted are these: Human immunodeficiency virus 1, NL4-3, TZM-bl. Summed up: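 Single-cycle HIV-1 NL4-3 infection of TZM-bl cells; HIV-1 tat-driven luciferase expression after viral entry read as the measure of inhibition. […] control is NL4-3 infection without compound. Values are the mean of two or more independent experiments with standard deviation.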

Data set [2] can be described thus: Cytotoxicity against human TZM-bl assessed as cell viability at 4 uM after 2 days. In kind it is cell-based. Conditions: 48 h. Summed up:
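Toxicity to TZM-bl cells was checked within the single-cycle infection assay at 4 μM.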

As a reminder, the EC50 is the concentration that produces a half-maximal response.

Consider `C=C(C)[C@@H]1CC[C@]2(C(=O)NCCCCCCCCC(=O)N[C@@H](CCC(N)=O)C(=O)OC(C)(C)C)CC[C@]3(C)[C@H](CC[C@@H]4[C@@]5(C)CC[C@H](O)C(C)(C)[C@@H]5CC[C@]43C)[C@@H]12`, for which the EC50 in data set [1] was determined as 140 nM. Also, the Activity result in data set [2] was “Non-toxic”.

Take `C=C(C)[C@@H]1CC[C@]2(C(=O)NCCCCCCCCC(=O)N[C@@H](CC(N)=O)C(=O)OC)CC[C@]3(C)[C@H](CC[C@@H]4[C@@]5(C)CC[C@H](O)C(C)(C)[C@@H]5CC[C@]43C)[C@@H]12`: the EC50 in data set [1] was 110 nM. In addition, the Activity entry in data set [2] was “Non-toxic”.

With `C=C(C)[C@@H]1CC[C@]2(C(=O)NCCCCCCCCC(=O)N[C@@H](CCC(=O)OC)C(=O)OC)CC[C@]3(C)[C@H](CC[C@@H]4[C@@]5(C)CC[C@H](O)C(C)(C)[C@@H]5CC[C@]43C)[C@@H]12`, the EC50 in data set [1] amounted to 60 nM. Moreover, the Activity entry in data set [2] is “Non-toxic”.

On to `C=C(C)[C@@H]1CC[C@]2(C(=O)NCCCCCCCCC(=O)N[C@@H](C)C(=O)OC)CC[C@]3(C)[C@H](CC[C@@H]4[C@@]5(C)CC[C@H](O)C(C)(C)[C@@H]5CC[C@]43C)[C@@H]12`, for which, in data set [1], the EC50 is 70 nM. Besides, the Activity entry in data set [2] is on record as “Non-toxic”.

Regarding `C=C(C)[C@@H]1CC[C@]2(C(=O)NCCCCCCCCC(=O)N[C@H](C(=O)OC)[C@@H](C)CC)CC[C@]3(C)[C@H](CC[C@@H]4[C@@]5(C)CC[C@H](O)C(C)(C)[C@@H]5CC[C@]43C)[C@@H]12`, in data set [1], the EC50 was 140 nM. Moreover, in data set [2], the Activity result is on record as “Non-toxic”.

Consider `C=C(C)[C@@H]1CC[C@]2(C(=O)NCCCCCCCCC(=O)N[C@@H](CC(C)C)C(=O)OC)CC[C@]3(C)[C@H](CC[C@@H]4[C@@]5(C)CC[C@H](O)C(C)(C)[C@@H]5CC[C@]43C)[C@@H]12`, for which the EC50 in data set [1] was determined as 160 nM. The Activity entry in data set [2] was “Non-toxic”.

`C=C(C)[C@@H]1CC[C@]2(C(=O)NCCCCCCCCC(=O)N[C@@H](Cc3ccccc3)C(=O)OC)CC[C@]3(C)[C@H](CC[C@@H]4[C@@]5(C)CC[C@H](O)C(C)(C)[C@@H]5CC[C@]43C)[C@@H]12`: the EC50 in data set [1] is 720 nM. For the same molecule, the Activity result in data set [2] was “Non-toxic”.

Turning to `C=C(C)[C@@H]1CC[C@]2(C(=O)NCCCCCCCCC(=O)N3CCC[C@H]3C(=O)OC)CC[C@]3(C)[C@H](CC[C@@H]4[C@@]5(C)CC[C@H](O)C(C)(C)[C@@H]5CC[C@]43C)[C@@H]12`, the 50% effective concentration (EC50) in data set [1] was 160 nM. Moreover, in data set [2], the Activity entry is reported as “Non-toxic”.

As to `C=C(C)[C@@H]1CC[C@]2(C(=O)NCCCCCCCCC(=O)N[C@H](C(=O)OC)[C@@H](C)OC(C)(C)C)CC[C@]3(C)[C@H](CC[C@@H]4[C@@]5(C)CC[C@H](O)C(C)(C)[C@@H]5CC[C@]43C)[C@@H]12`, the EC50 in data set [1] was found to be 3490 nM. Moreover, in data set [2], the Activity entry is on record as “Non-toxic”.

As to `C=C(C)[C@@H]1CC[C@]2(C(=O)NCCCCCCCCCC(=O)N[C@@H](CCC(N)=O)C(=O)OC)CC[C@]3(C)[C@H](CC[C@@H]4[C@@]5(C)CC[C@H](O)C(C)(C)[C@@H]5CC[C@]43C)[C@@H]12`, in data set [1], the EC50 is 60 nM. In addition, the Activity entry in data set [2] is on record as “Non-toxic”.

As for `C=C(C)[C@@H]1CC[C@]2(C(=O)NCCCCCCCCCC(=O)N[C@@H](CC(N)=O)C(=O)OC)CC[C@]3(C)[C@H](CC[C@@H]4[C@@]5(C)CC[C@H](O)C(C)(C)[C@@H]5CC[C@]43C)[C@@H]12`, in data set [1], the EC50 turned out to be 80 nM. In data set [2], the Activity entry is given as “Non-toxic”.

On to `C=C(C)[C@@H]1CC[C@]2(C(=O)NCCCCCCCCC(=O)NCC#N)CC[C@]3(C)[C@H](CC[C@@H]4[C@@]5(C)CC[C@H](O)C(C)(C)[C@@H]5CC[C@]43C)[C@@H]12`, for which the EC50 in data set [1] amounted to 440 nM. In addition, the Activity result in data set [2] was “Non-toxic”.

For `C=C(C)[C@@H]1CC[C@]2(C(=O)NCCCCCCCCC(=O)NCCC#N)CC[C@]3(C)[C@H](CC[C@@H]4[C@@]5(C)CC[C@H](O)C(C)(C)[C@@H]5CC[C@]43C)[C@@H]12`, in data set [1], the EC50 is 340 nM. In addition, the Activity entry in data set [2] is given as “Non-toxic”.

`C=C(C)[C@@H]1CC[C@]2(C(=O)NCCCCCCCCC(=O)N(C)CC#N)CC[C@]3(C)[C@H](CC[C@@H]4[C@@]5(C)CC[C@H](O)C(C)(C)[C@@H]5CC[C@]43C)[C@@H]12`: the EC50 in data set [1] came out at 810 nM. Moreover, the Activity entry in data set [2] is “Non-toxic”.

As to `C=C(C)[C@@H]1CC[C@]2(C(=O)NCCCCC/C=C/C(=O)O)CC[C@]3(C)[C@H](CC[C@@H]4[C@@]5(C)CC[C@H](O)C(C)(C)[C@@H]5CC[C@]43C)[C@@H]12`, the EC50 in data set [1] was greater than 4000 nM. In data set [2], the Activity entry was “Non-toxic”.

Take `C=C(C)[C@@H]1CC[C@]2(C(=O)NCCCCC/C=C(/F)C(=O)O)CC[C@]3(C)[C@H](CC[C@@H]4[C@@]5(C)CC[C@H](O)C(C)(C)[C@@H]5CC[C@]43C)[C@@H]12`: the EC50 in data set [1] is greater than 4000 nM. For the same molecule, in data set [2], the Activity entry is given as “Non-toxic”.

As to `C=C(C)[C@@H]1CC[C@]2(C(=O)NCCCCC/C=C/C(=O)NCC(=O)O)CC[C@]3(C)[C@H](CC[C@@H]4[C@@]5(C)CC[C@H](O)C(C)(C)[C@@H]5CC[C@]43C)[C@@H]12`, the EC50 in data set [1] worked out at 150 nM. Moreover, the Activity result in data set [2] was “Non-toxic”.

As to `C=C(C)[C@@H]1CC[C@]2(C(=O)NCCCCC/C=C(/F)C(=O)NCC(=O)O)CC[C@]3(C)[C@H](CC[C@@H]4[C@@]5(C)CC[C@H](O)C(C)(C)[C@@H]5CC[C@]43C)[C@@H]12`, the concentration giving a half-maximal response (EC50) in data set [1] was 410 nM. The Activity result in data set [2] is given as “Non-toxic”.

For the molecule `C=C(C)[C@@H]1CC[C@]2(C(=O)NCCOCCOCC(=O)NCC(=O)O)CC[C@]3(C)[C@H](CC[C@@H]4[C@@]5(C)CC[C@H](O)C(C)(C)[C@@H]5CC[C@]43C)[C@@H]12`, the EC50 in data set [1] was greater than 4000 nM. Further, the Activity entry in data set [2] is given as “Non-toxic”.

In the case of `C=C(C)[C@@H]1CC[C@]2(C(=O)NCCOCCOCC(=O)N[C@@H](C)C(=O)O)CC[C@]3(C)[C@H](CC[C@@H]4[C@@]5(C)CC[C@H](O)C(C)(C)[C@@H]5CC[C@]43C)[C@@H]12`, the concentration for a half-maximal effect (EC50) in data set [1] is greater than 4000 nM. Moreover, in data set [2], the Activity entry is on record as “Non-toxic”.

Turning to `C=C(C)[C@@H]1CC[C@]2(C(=O)NCCOCCOCCNC(C)=O)CC[C@]3(C)[C@H](CC[C@@H]4[C@@]5(C)CC[C@H](O)C(C)(C)[C@@H]5CC[C@]43C)[C@@H]12`, in data set [1], the concentration giving a half-maximal response (EC50) is greater than 4000 nM. In data set [2], the Activity result is “Non-toxic”.

Turning to `C=C(C)[C@@H]1CC[C@]2(C(=O)NCCCCCCCNC(=O)[C@H](C)NC(=O)OC(C)(C)C)CC[C@]3(C)[C@H](CC[C@@H]4[C@@]5(C)CC[C@H](O)C(C)(C)[C@@H]5CC[C@]43C)[C@@H]12`, the EC50 in data set [1] turned out to be 110 nM. For the same molecule, the Activity result in data set [2] was “Non-toxic”.

As for `C=C(C)[C@@H]1CC[C@]2(C(=O)NCCCCCCCCNC(=O)[C@H](C)NC(=O)OC(C)(C)C)CC[C@]3(C)[C@H](CC[C@@H]4[C@@]5(C)CC[C@H](O)C(C)(C)[C@@H]5CC[C@]43C)[C@@H]12`, in data set [1], the EC50 came to 90 nM. The Activity result in data set [2] was “Non-toxic”.

For `C=C(C)[C@@H]1CC[C@]2(C(=O)NCCCCCCCCNC(=O)[C@H](CCC(N)=O)NC(=O)OC(C)(C)C)CC[C@]3(C)[C@H](CC[C@@H]4[C@@]5(C)CC[C@H](O)C(C)(C)[C@@H]5CC[C@]43C)[C@@H]12`, in data set [1], the EC50 was determined as 60 nM. In addition, the Activity entry in data set [2] is listed as “Non-toxic”.

Consider `C=C(C)[C@@H]1CC[C@]2(C(=O)NCCCCCCCCNC(=O)[C@@H](NC(=O)OC(C)(C)C)C(C)C)CC[C@]3(C)[C@H](CC[C@@H]4[C@@]5(C)CC[C@H](O)C(C)(C)[C@@H]5CC[C@]43C)[C@@H]12`, for which the EC50 in data set [1] worked out at 2430 nM. In addition, in data set [2], the Activity entry was “Non-toxic”.

As for `C=C(C)[C@@H]1CC[C@]2(C(=O)NCCCCCCCCNC(=O)[C@@H]3CCCN3C(=O)OC(C)(C)C)CC[C@]3(C)[C@H](CC[C@@H]4[C@@]5(C)CC[C@H](O)C(C)(C)[C@@H]5CC[C@]43C)[C@@H]12`, the EC50 in data set [1] worked out at 160 nM. Besides, the Activity entry in data set [2] is “Non-toxic”.

For the molecule `C=C(C)[C@@H]1CC[C@]2(C(=O)NCCCCCCCCCNC(=O)[C@H](CCC(N)=O)NC(=O)OC(C)(C)C)CC[C@]3(C)[C@H](CC[C@@H]4[C@@]5(C)CC[C@H](O)C(C)(C)[C@@H]5CC[C@]43C)[C@@H]12`, the EC50 in data set [1] was found to be 120 nM. In data set [2], the Activity entry is recorded as “Non-toxic”.

For the molecule `C=C(C)[C@@H]1CC[C@]2(C(=O)NCCCCCCCCCNC(=O)[C@H](C)NC(=O)OC(C)(C)C)CC[C@]3(C)[C@H](CC[C@@H]4[C@@]5(C)CC[C@H](O)C(C)(C)[C@@H]5CC[C@]43C)[C@@H]12`, the EC50 in data set [1] was greater than 4000 nM. The Activity entry in data set [2] is reported as “Non-toxic”.

Regarding `C=C(C)[C@@H]1CC[C@]2(C(=O)NCCCCCCCCNC(=O)C(CCC#N)NC(=O)OC(C)(C)C)CC[C@]3(C)[C@H](CC[C@@H]4[C@@]5(C)CC[C@H](O)C(C)(C)[C@@H]5CC[C@]43C)[C@@H]12` (some centres not stated), the EC50 in data set [1] amounted to 80 nM. The Activity entry in data set [2] is given as “Non-toxic”.

On to `C=C(C)[C@@H]1CC[C@]2(C(=O)NCCCCCCC(=O)N[C@@H](CCC(N)=O)C(=O)OC)CC[C@]3(C)[C@H](CC[C@@H]4[C@@]5(C)CC[C@H](O)C(C)(C)[C@@H]5CC[C@]43C)[C@@H]12`, for which the EC50 in data set [1] was greater than 4000 nM. The Activity result in data set [2] is “Non-toxic”.

As for `C=C(C)[C@@H]1CC[C@]2(C(=O)NCCCCCCCC(=O)N[C@@H](CCC(N)=O)C(=O)OC)CC[C@]3(C)[C@H](CC[C@@H]4[C@@]5(C)CC[C@H](O)C(C)(C)[C@@H]5CC[C@]43C)[C@@H]12`, the EC50 in data set [1] amounted to 140 nM. Besides, in data set [2], the Activity entry is reported as “Non-toxic”.
